Screening data as filed in PubChem BioAssay.
Shown are actives, neighbours in structure and some others; about 12% of the full set was active somewhere.
Wee1 degr inh – Wee1 degradation inhibitors, primary screen, cell-based, HeLa, Wee1K328M-luciferase, luminescence; actives 1.2% (n = 220,000); AID 1321, 2008; HeLa Luc-Wee1K328M stability; 100% = proteasome inhibitor MG132 effect; Wee1-like protein kinase (Homo sapiens), P30291; reporter increase, % at 5 µM;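 active means activation above the mean of all tested compounds plus 3 SD, set per screening run, cut at about 8.8% in these data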;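 further: cells exposed to compound for 20 h before luminescence read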
Rad51 HR inh – human RAD51 strand exchange inhibitors, primary screen, biochemical, fluorescence | inhibition, % at 10 µM | AID 1385, 2008 | hRad51 DNA strand exchange, fluorescence dequenching | actives 0.085% (n = 200,000) | DNA repair protein RAD51 homolog 1 (Homo sapiens), Q06609;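 active means inhibition above 40% at the single screening dose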
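material = hRad51 filaments on single-stranded DNA | timing = filaments 15 min 37 °C, then compound 30 min | signal = FRET fluorescence dequenching, excitation 485 nm, emission 520 nm | benchmarks = control wells and blank wells on each plate | evaluation = percent inhibition relative to plate controls and blanks | compound = 10 µM final, single point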
CHOP inhibitor – inhibitors of CHOP promoter induction, primary screen, cell-based, unfolded protein response, luciferase reporter | inhibition, % at 10 µM | CHO-K1 CHOP-promoter luciferase, tunicamycin-induced, 15-18 h | actives 3.8% (n = 220,000);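 active means compounds that reduced the stress-induced luciferase reporter signal by more than about 70% of percent inhibition, limit read from the data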
Arbovirus inh – antivirals against arbovirus infection, primary screen, cell-based, full library, 10K replicate subset | arbovirus infection cell-based antiviral screen | inhibition, % at 10 µM | actives 0.37% (n = 200,000) | AID 1251, 2008; in the data active means inhibition above about 30%
Lmaj promast – Leishmania major promastigote growth inhibition, primary screen | Leishmania major promastigotes, resazurin fluorescence viability | inhibition, % at 10 µM | actives 9% (n = 200,000) | AID 1063, 2008;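 further: promastigotes grown with compound for 44 hours at 28 °C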
PKD1 inh – inhibitors of human PKD1 kinase, biochemical, fluorescence polarization; actives 0.056% (n = 200,000); PKD1 kinase fluorescence polarization assay; inhibition, % (no concentration beside the values); AID 797, 2007
Numbers stand for hits. Unless noted, no stated cut-off is given here; in the data, active means inhibition above about 50%; inactive means the rest.

`CCc1ccccc1OCCCCN1CCCC1` gave Wee1 degr inh inactive, CHOP inhibitor inactive, Arbovirus inh inactive, Lmaj promast 94 and PKD1 inh inactive.
`O=C(COc1cccc(Cl)c1)Nc1ccc2c(c1)CCC2` gave Wee1 degr inh inactive, Rad51 HR inh inactive, CHOP inhibitor inactive, Arbovirus inh inactive, Lmaj promast 56 and PKD1 inh inactive.
Screening Cc1[nH]nc(N=Cc2c(O)n(C)c(=O)n(C)c2=O)c1-c1ccccc1 returned Rad51 HR inh inactive.
`Cc1ccc(N=N/C(=C\O)C(=O)c2ccncc2)cc1` gave Wee1 degr inh inactive, Rad51 HR inh inactive, CHOP inhibitor 89, Arbovirus inh inactive, Lmaj promast inactive and PKD1 inh inactive.
`CCCCNC(=O)CSc1nc2cc3c(cc2c(=O)n1CCCC(=O)NCCc1ccc(OC)c(OC)c1)OCO3` gave Wee1 degr inh inactive, Rad51 HR inh inactive, CHOP inhibitor inactive, Arbovirus inh inactive, Lmaj promast inactive and PKD1 inh inactive.
`CCN(CC)S(=O)(=O)c1cc([N+](=O)[O-])ccc1N=Nc1c(O)[nH]c2ccccc12` gave Wee1 degr inh inactive, Rad51 HR inh inactive, CHOP inhibitor 75.2, Arbovirus inh inactive, Lmaj promast inactive and PKD1 inh inactive.
For O=C(O)CCC1OC(=O)C(O)=C1c1ccccc1 (stereo unspecified) the results were Rad51 HR inh inactive and CHOP inhibitor inactive.
For CN(C)C(CNC(=O)c1ccc2c(=O)n(-c3ccccc3F)c(=S)[nH]c2c1)Cc1ccccc1 (stereo unspecified) the results were Wee1 degr inh inactive, Rad51 HR inh inactive, CHOP inhibitor inactive, Arbovirus inh inactive, Lmaj promast inactive and PKD1 inh inactive.
Screening COc1cc(CNc2ccc(O)cc2)cc(Br)c1OCc1ccccc1F returned Wee1 degr inh inactive, Rad51 HR inh inactive, CHOP inhibitor 87, Arbovirus inh inactive, Lmaj promast inactive and PKD1 inh inactive.
O=C(NCc1cccnc1)c1ccccc1CCc1ccccc1 was read as Wee1 degr inh inactive, Rad51 HR inh inactive, CHOP inhibitor inactive, Arbovirus inh inactive, Lmaj promast inactive and PKD1 inh inactive.
Screening COc1ccc(CC(=O)N2CCN=C2SCc2ccc([N+](=O)[O-])cc2)cc1 returned Wee1 degr inh inactive, Rad51 HR inh inactive, CHOP inhibitor inactive, Arbovirus inh inactive, Lmaj promast 76 and PKD1 inh inactive.
`Cc1ccc(C)c(C(=O)CN2C(=O)c3ccccc3S2(=O)=O)c1` gave Wee1 degr inh inactive, Rad51 HR inh inactive, CHOP inhibitor inactive, Arbovirus inh inactive, Lmaj promast inactive and PKD1 inh inactive.
For COc1cc(CNn2cn[nH]c2=S)cc(Br)c1OCc1ccccc1F the results were Wee1 degr inh inactive, Rad51 HR inh inactive, CHOP inhibitor inactive, Arbovirus inh inactive, Lmaj promast inactive and PKD1 inh inactive.
Screening C(=N\Nc1nc2ccccc2s1)/c1ccc2c(c1)OCO2 returned Wee1 degr inh inactive, Rad51 HR inh inactive, CHOP inhibitor inactive, Arbovirus inh inactive, Lmaj promast inactive and PKD1 inh inactive.
Cc1cccc(C)c1NC(=O)CN1CCNCC1 was read as Wee1 degr inh inactive, Rad51 HR inh inactive, CHOP inhibitor 87.0, Arbovirus inh inactive, Lmaj promast inactive and PKD1 inh inactive.
Screening O=C(NCc1ccncc1)C(=O)NCC(c1ccccc1)c1ccccc1 returned Wee1 degr inh inactive, Rad51 HR inh inactive, CHOP inhibitor inactive, Arbovirus inh inactive, Lmaj promast 57.5 and PKD1 inh inactive.
CCc1ccc(C2=CC(c3cc(Br)ccc3F)n3ncnc3N2)cc1 (stereo unspecified) was read as Wee1 degr inh inactive, Rad51 HR inh inactive, CHOP inhibitor inactive, Arbovirus inh 62, Lmaj promast inactive and PKD1 inh inactive.
`CCC(=O)Nc1nc2c(OC)ccc(OC)c2s1` gave Wee1 degr inh inactive, Rad51 HR inh inactive, CHOP inhibitor inactive, Arbovirus inh inactive, Lmaj promast inactive and PKD1 inh inactive.
For CN(c1ccccc1)S(=O)(=O)c1ccc(NC(=S)Nc2ccccc2)cc1 the results were Wee1 degr inh inactive, Rad51 HR inh inactive, CHOP inhibitor inactive, Arbovirus inh inactive, Lmaj promast 92.7 and PKD1 inh inactive.
Screening CCOC(=O)C(=O)N(Nc1ccccc1C)c1ccccc1C returned Wee1 degr inh inactive, Rad51 HR inh inactive, CHOP inhibitor inactive, Arbovirus inh inactive, Lmaj promast inactive and PKD1 inh inactive.
`Cc1cccc(-c2cc3nc4c(c(N5CCOCC5)n3n2)CCCC4)c1` gave Wee1 degr inh inactive, Rad51 HR inh inactive, CHOP inhibitor inactive, Arbovirus inh inactive, Lmaj promast 56.5 and PKD1 inh inactive.
Screening Cc1ccc2c(c1)/C(=N/OC(=O)c1ccc(F)cc1)CCS2 returned Wee1 degr inh inactive, Rad51 HR inh inactive, CHOP inhibitor inactive, Arbovirus inh inactive, Lmaj promast inactive and PKD1 inh inactive.
Cc1cnc(NC(=O)c2cccc(S(=O)(=O)N3CC(C)OC(C)C3)c2)s1 (stereo unspecified) was read as Wee1 degr inh inactive, Rad51 HR inh inactive, CHOP inhibitor inactive, Arbovirus inh inactive, Lmaj promast inactive and PKD1 inh inactive.
O=C(N/N=C/c1ccc2c(c1)OCO2)c1cc(-c2ccccc2Cl)nc2ccccc12 was read as Wee1 degr inh inactive, CHOP inhibitor inactive, Arbovirus inh inactive, Lmaj promast 55.9 and PKD1 inh inactive.
O=C(Nc1nc(-c2ccc(Cl)s2)cs1)c1ccco1 was read as Wee1 degr inh inactive, Rad51 HR inh inactive, CHOP inhibitor inactive, Arbovirus inh inactive, Lmaj promast inactive and PKD1 inh inactive.
For Cc1ccc(C(C)C)c(OCC(=O)NN=C2CCCC2)c1 the results were Wee1 degr inh inactive, Rad51 HR inh inactive, CHOP inhibitor inactive, Arbovirus inh inactive, Lmaj promast inactive and PKD1 inh inactive.
`CC(Sc1nnc(NCc2ccccc2)s1)C(=O)Nc1ccc2c(c1)C(=O)c1ccccc1C2=O` (stereo unspecified) gave Wee1 degr inh inactive, CHOP inhibitor inactive, Arbovirus inh inactive, Lmaj promast inactive and PKD1 inh inactive.
`O=C(NC(=S)NCCN1CCOCC1)c1ccccc1` gave Wee1 degr inh inactive, Rad51 HR inh inactive, CHOP inhibitor inactive, Arbovirus inh inactive, Lmaj promast inactive and PKD1 inh inactive.
Cc1ccccc1-c1nc(CN2CCCC(C(=O)NCCCN3CCOCC3)C2)c(C)o1 (stereo unspecified) was read as Wee1 degr inh inactive, CHOP inhibitor inactive, Arbovirus inh inactive, Lmaj promast inactive and PKD1 inh inactive.
CCCCn1c(=O)c(CCC(=O)OCC(=O)NCc2ccc(OC)c(OC)c2)nc2ccccc21 was read as Wee1 degr inh inactive, Rad51 HR inh inactive, CHOP inhibitor inactive, Arbovirus inh inactive, Lmaj promast inactive and PKD1 inh inactive.
